Results reported in ChEMBL document CHEMBL1154974, “Semi-automated high-throughput fluorescent intercalator displacement-based discovery of cytotoxic DNA binding agents from a large compound library” (Bioorg Med Chem Lett, 2010).
*1 amine or outer side, *2 acyl side, *3 side chain or, on linkers, in order; H or OH if unused. Where a SMILES comes first, the peptide text is derived from it. Bridges are numbered along the chain shown (N, C = ends). Roman numbers before positions name the chains, in order. [ ]: non-standard residue; d: D form. Actinocin(1to9) = Cc1c2oc3c(C)ccc(C(=O)[*:2])c3nc-2c(C(=O)[*:1])c(N)c1=O; NMeV = CN[C@H](C(=O)O)C(C)C; Sar = CNCC(=O)O

Assays:
[1] = Cytotoxicity against human SF-767 cells assessed as viable cells after 72 hrs by MTT assay; format: functional; settings: SF767, 72 h, read-out: LC50 (the source's name)
Procedure, shortened: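 SF767 glioblastoma cells, 2000 per well, grown 24 h, then exposed to increasing concentrations of compound for 72 h. Viable cells read by MTT with standard protocols. Media-only blank in each treatment group as background. Run in triplicate. LC50 read graphically from plots of % surviving cells against concentration.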

[2] = test system: Nucleic Acid; experiment: Binding affinity to G/C-rich DNA oligonucleotide assessed as change in melting temperature by thermal denaturation assay; format: nucleic-acid assay
[3] = test system: Nucleic Acid; experiment: Binding affinity to poly dA/dT DNA assessed as change in melting temperature by thermal denaturation assay; format: nucleic-acid assay
[4] = test system: Nucleic Acid; experiment: Binding affinity to calf thymus DNA assessed as decrease in ethidium bromide fluorescence by FID assay; format: nucleic-acid assay, Bos taurus
Procedure, shortened: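 Concentration-response FID using plate conditions as in the screen (calf thymus DNA, ethidium bromide, Tris buffer). Compound added to final 0.1-50 μM, from gravimetrically prepared stocks. FD50 taken as concentration giving 50% fluorescence decrease within each compound's achievable range; maximum %F decrease measured experimentally.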

[5] = test system: Nucleic Acid; experiment: Binding affinity to calf thymus DNA assessed as decrease in ethidium bromide fluorescence at 10 uM by HT-FID assay; format: nucleic-acid assay; settings: Bos taurus

Row | SMILES | CC50 [1] [µM] | ΔTm [2] [°C] | ΔTm [3] [°C] | EC50 [4] [µM] | Binding Decrease [5] [%]
1 | CCc1ccc2c(C)nc(NC3=NC(C)(C)C=C(C)N3)nc2c1 | 2.6 | 0 | 10 | 7.7 | 40
2 | Cc1cccn2c(=O)c3cc(C(=O)NCCc4ccccc4)c(=N)n(CCc4ccccc4)c3nc12 | > 25 | 10 | 0 | 7.7 | 22
3 | Cc1c2oc3c(C)ccc(C(=O)N[C@@H]4C(=O)N[C@H](C(C)C)C(=O)N5CCC[C@H]5C(=O)N(C)CC(=O)N(C)[C@@H](C(C)C)C(=O)O[C@@H]4C)c3nc-2c(C(=O)N[C@@H]2C(=O)N[C@H](C(C)C)C(=O)N3CCC[C@H]3C(=O)N(C)CC(=O)N(C)[C@@H](C(C)C)C(=O)O[C@@H]2C)c(N)c1=O [DACTINOMYCIN] (I: T[dV]P[Sar][NMeV] / II: T[dV]P[Sar][NMeV]; ester I:1-I:C, II:1-II:C; linker I:N-II:N via Actinocin(1to9)) |  | 10 | > 45 | 4.3 | 63
4 | CC(C)c1ccc(CNCCC(c2ccccc2)c2ccco2)cc1 (stereo not drawn) | 13 | 0 | > 45 | 13.5 | 34
5 | Cc1ccc(Nc2nc(N)nc(CN3CCC(Cc4ccccc4)CC3)n2)cc1 | 26 | 0 | > 45 | 5.5 | 32
6 | CCc1ccc(C2NCc3ccccc3-n3cccc32)cc1 (stereo not drawn) | 35 | 0 | > 45 | 9.4 | 36
7 | CC(C)c1ccc(CNc2ccc3c(c2)ncn3C)cc1 | 10 | 0 | > 45 | 4.4 | 32
8 | Cn1cc(NC(=O)c2cc(NC(=O)CNC(=N)N)cn2C)cc1C(=O)NCCC(=N)N [NETROPSIN] |  | 0 | 45 | 5.1 | 32
9 | CCOC(=O)Cn1c(=N)n(CCOc2cccc(C)c2)c2ccccc21 | > 50 | 0 | > 45 | 7.7 | 46
